Rows were chosen to be rich in hits. Some 2.7% of all compounds tested hit in one or more screens of this group.
ARFGAP1 inh – inhibits rat ARF GTPase activating protein 1; Q62848; Arfgap1-stimulated ARF1 GTP hydrolysis, GDP FP detection; inhibition, % at 16.5 µM; actives 0.26% (n = 360,000); AID 651572;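 active means inhibition above a per-plate limit, mean inhibition of low control wells plus 3 SD, cut at about 25% in these data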
Target sequence (Q62848 1-136 limits assumed): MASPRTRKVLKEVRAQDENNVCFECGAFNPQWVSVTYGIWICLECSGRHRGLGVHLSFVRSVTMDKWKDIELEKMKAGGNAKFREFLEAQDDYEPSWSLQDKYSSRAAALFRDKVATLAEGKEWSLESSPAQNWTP
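Material: truncated rat Arfgap1 GAP domain; Incubation: compound-enzyme preincubation 20 min, reaction 120 min, detection 60 min, 25 °C; Read-out: percent inhibition of Arfgap1-stimulated GTP hydrolysis; Technique: FP, GDP Alexa 633 tracer displaced from anti-GDP antibody, 620/688 nm; Controls: No-Arfgap1 wells (100%) versus DMSO full-reaction wells (0%); Replication: single well per compound.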
HGIII-sPLA2 inh – Inhibits HGIII-sPLA2 liposome hydrolysis, primary screen; actives 0.56% (n = 370,000); QFRET BODIPY PC-A2 liposome hydrolysis, fluorescence; AID 743126; Q9NZ20; inhibition, % at 12.2 µM;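 active means inhibition above mean plus 3 SD of compounds lying within the high and low control bounds, cut at about 19% in these data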
Target sequence (Q9NZ20 whole entry, looked up): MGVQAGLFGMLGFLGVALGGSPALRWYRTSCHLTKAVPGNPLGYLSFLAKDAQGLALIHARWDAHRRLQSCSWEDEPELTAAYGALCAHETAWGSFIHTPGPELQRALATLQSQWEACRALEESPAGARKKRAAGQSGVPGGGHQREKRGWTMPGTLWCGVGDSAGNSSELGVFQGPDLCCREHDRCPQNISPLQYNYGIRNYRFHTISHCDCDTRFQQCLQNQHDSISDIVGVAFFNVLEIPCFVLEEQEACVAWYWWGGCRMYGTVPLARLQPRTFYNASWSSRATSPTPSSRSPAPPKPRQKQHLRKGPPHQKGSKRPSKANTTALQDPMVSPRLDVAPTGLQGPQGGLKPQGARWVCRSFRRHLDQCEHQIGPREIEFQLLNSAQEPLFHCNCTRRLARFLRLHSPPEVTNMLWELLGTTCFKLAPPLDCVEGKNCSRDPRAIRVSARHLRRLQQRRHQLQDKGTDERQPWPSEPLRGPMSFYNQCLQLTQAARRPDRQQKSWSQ
MsrA inh – bovine MsrA inhibition; purified bovine MsrA, absorbance read-out; inhibition, % at 15.5 µM; actives 0.75% (n = 360,000); AID 651718
NR1D1 modulator – modulators of human Rev-erb alpha DNA binding. actives 0.79% (n = 370,000). activity, % at 10 µM. Rev-erbα–FITC-DNA binding, fluorescence polarization, 90 min;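 active means activity above about 14%, limit read from the data; passing the limit was not always enough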
MsrA act – activates bovine MsrA enzyme | purified bovine MsrA, absorbance read-out | activation, % at 10.6 µM | actives 0.3% (n = 360,000) | AID 602163; in the data active means activation above about 7.5%
ASAP1 inh – ASAP1 ArfGAP inhibition | inhibition, % at 16.5 µM | AID 624377 | ASAP1-stimulated ARF1 GTP hydrolysis, GDP FP detection | Q9ULH1 | actives 0.19% (n = 360,000); in the data active means inhibition above about 25%
MsrA inh confirm – confirmation of bovine MsrA inhibitors; actives 41% (n = 2,300); purified bovine MsrA, absorbance read-out; shares compounds with MsrA inh; inhibition, % at 15.5 µM; AID 651822;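 further: coupled to thioredoxin reductase with NADPH and selenocystamine and DMSO as substrate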
A number is an active result; ! = a repeat was not active. Unless noted, no stated cut-off is given here; in the data, active means inhibition above about 4.5%; inactive means the rest.

`C=CCc1cc(/C=C2/NC(=O)NC2=O)cc(OCC)c1O` gave ARFGAP1 inh inactive, HGIII-sPLA2 inh inactive, MsrA inh 4.8, NR1D1 modulator inactive, MsrA act inactive, ASAP1 inh inactive and MsrA inh confirm inactive.
Cc1[nH]c2ccccc2c1CCN(Cc1cccs1)C(=O)Nc1cccc2c1OCO2 was read as HGIII-sPLA2 inh inactive and NR1D1 modulator inactive.
`O=C(OCC#CCSc1nnc(-c2c[nH]c3ccccc23)o1)c1ccc(F)cc1` gave HGIII-sPLA2 inh inactive and NR1D1 modulator inactive.
Screening CSc1ccc(C2C(C#N)=C(N)Oc3cc4c(cc32)OCO4)cc1 (centres undefined) returned ARFGAP1 inh inactive, HGIII-sPLA2 inh inactive, MsrA inh inactive, NR1D1 modulator inactive, MsrA act inactive and ASAP1 inh inactive.
COc1ccccc1C(=O)NC(=S)Nc1ccc(NC(=O)c2ccco2)cc1 was read as ARFGAP1 inh inactive, HGIII-sPLA2 inh inactive, MsrA inh 99, NR1D1 modulator inactive, MsrA act inactive, ASAP1 inh inactive and MsrA inh confirm inactive.
O=C(CN1C(=O)S/C(=C\c2cccs2)C1=O)Nc1ccc(O)cc1C(=O)O was read as ARFGAP1 inh inactive, HGIII-sPLA2 inh inactive, MsrA inh 5.1, NR1D1 modulator inactive, MsrA act inactive, ASAP1 inh inactive and MsrA inh confirm inactive.
Screening CC1(C)S[C@@H]2C(NC(=O)[C@@H](N)c3ccc(O)cc3)C(=O)N2[C@H]1C(=O)O (some centres undefined) returned NR1D1 modulator inactive.
For COc1ccc(C(=O)OCCN2CCN(C3CN(Cc4cn(Cc5cccc(C)c5)nn4)S(=O)(=O)C3)CC2)cc1OC (centres undefined) the results were HGIII-sPLA2 inh inactive and NR1D1 modulator inactive.
O=C(N/N=C/c1ccco1)/C(=C/c1cccc([N+](=O)[O-])c1)NC(=O)c1ccccc1 was read as ARFGAP1 inh inactive, HGIII-sPLA2 inh inactive, MsrA inh 5.4, NR1D1 modulator inactive, MsrA act inactive, ASAP1 inh inactive and MsrA inh confirm inactive.
Nc1ccc2c(c1)C(=O)c1ccc(Cl)cc1-2 was read as ARFGAP1 inh inactive, HGIII-sPLA2 inh inactive, MsrA inh inactive, NR1D1 modulator inactive, MsrA act inactive and ASAP1 inh inactive.
For COc1ccc(/C=N\NC(=O)CN2CCN(Cc3ccccc3)CC2)cc1OCc1ccccc1 the results were HGIII-sPLA2 inh inactive and NR1D1 modulator inactive.
`Cc1cc(C(=O)N/N=C/c2cccc([N+](=O)[O-])c2O)n[nH]1` gave ARFGAP1 inh inactive, HGIII-sPLA2 inh inactive, MsrA inh inactive, NR1D1 modulator inactive, MsrA act inactive and ASAP1 inh inactive.
For Cc1nc2c(=O)n(C)c(=O)n(C)c2nc1Cl the results were ARFGAP1 inh inactive, HGIII-sPLA2 inh inactive, MsrA inh 4.7, NR1D1 modulator inactive, MsrA act inactive, ASAP1 inh inactive and MsrA inh confirm inactive.
For CCCSc1nc(N2CCOCC2)c2c(c1C#N)CCCC2 the results were ARFGAP1 inh inactive, HGIII-sPLA2 inh inactive, MsrA inh 12.7, NR1D1 modulator inactive, MsrA act inactive, ASAP1 inh inactive and MsrA inh confirm 11.0.
`O=C(CC1(O)C(=O)Nc2ccc(Br)cc21)c1ccccc1` (centres undefined) gave ARFGAP1 inh inactive, HGIII-sPLA2 inh inactive, MsrA inh inactive, NR1D1 modulator inactive, MsrA act inactive and ASAP1 inh inactive.
Screening CCN(CC)c1ccc(C=NCCc2ccc(S(N)(=O)=O)cc2)cc1 returned ARFGAP1 inh inactive, HGIII-sPLA2 inh inactive, MsrA inh 4.7, NR1D1 modulator inactive, MsrA act inactive, ASAP1 inh inactive and MsrA inh confirm inactive.
For CC(C)CN1C(=O)N2CCc3ccccc3C2CS1(=O)=O (centres undefined) the results were HGIII-sPLA2 inh inactive and NR1D1 modulator inactive.
For Cc1ccc(N=c2c([N+](=O)[O-])nn(-c3ccccc3)n2O)c(C)c1 the results were ARFGAP1 inh inactive, HGIII-sPLA2 inh inactive, MsrA inh 12, NR1D1 modulator inactive, MsrA act inactive, ASAP1 inh inactive and MsrA inh confirm 15.
`O=C1NC(c2cccc(OCc3ccccc3)c2)Nc2ccccc21` (centres undefined) gave ARFGAP1 inh inactive, HGIII-sPLA2 inh inactive, MsrA inh inactive, NR1D1 modulator inactive, MsrA act inactive and ASAP1 inh inactive.
Screening O=C(NCC1CCCO1)C(=O)N/N=C/c1ccc(O)c(Cl)c1 (centres undefined) returned ARFGAP1 inh inactive, HGIII-sPLA2 inh inactive, MsrA inh 5.3, NR1D1 modulator inactive, MsrA act inactive, ASAP1 inh inactive and MsrA inh confirm inactive.
`O=C(Nc1nc2ncccn2c1-c1ccc(F)c(F)c1)C1CC1` gave HGIII-sPLA2 inh inactive and NR1D1 modulator inactive.
Screening Cc1nc(N)sc1C(=O)N/N=C/c1cccnc1 returned ARFGAP1 inh inactive, HGIII-sPLA2 inh inactive, MsrA inh 5.8, NR1D1 modulator inactive, MsrA act inactive, ASAP1 inh inactive and MsrA inh confirm inactive.
For CN(C)c1ccc(N=C/C=C2\N(C)c3ccccc3C2(C)C)cc1 the results were ARFGAP1 inh inactive, HGIII-sPLA2 inh inactive, MsrA inh 5.0, NR1D1 modulator inactive, MsrA act inactive, ASAP1 inh inactive and MsrA inh confirm inactive.
Screening COc1ccccc1CCn1cnc(-c2ccccc2F)c1CC(C)C returned ARFGAP1 inh inactive, HGIII-sPLA2 inh inactive, MsrA inh inactive, NR1D1 modulator inactive and ASAP1 inh inactive.
For CCOC(=O)C1(C)CCN1C(=O)CSc1ccccc1 (centres undefined) the results were ARFGAP1 inh inactive, HGIII-sPLA2 inh inactive, MsrA inh inactive, NR1D1 modulator inactive, MsrA act inactive and ASAP1 inh inactive.
`O=c1c2c(c1=O)N(CCP(=O)(O)O)CCCN2` gave NR1D1 modulator inactive.
`Cn1cnc([N+](=O)[O-])c1S(=O)(=O)Nc1ccccc1` gave ARFGAP1 inh inactive, HGIII-sPLA2 inh inactive, MsrA inh 15.6, NR1D1 modulator inactive, MsrA act inactive, ASAP1 inh inactive and MsrA inh confirm 8.1.
`CCC(C)(C)c1ccc(OCCCC[n+]2ccccc2)c(C(C)(C)CC)c1` gave ARFGAP1 inh inactive, HGIII-sPLA2 inh inactive, MsrA inh inactive, NR1D1 modulator inactive, MsrA act inactive and ASAP1 inh inactive.
Cc1c(N=C/C=C2/N(C)c3ccccc3C2(C)C)c(=O)n(-c2ccccc2)n1C was read as ARFGAP1 inh inactive, HGIII-sPLA2 inh inactive, MsrA inh 5.7!, NR1D1 modulator inactive, MsrA act inactive, ASAP1 inh inactive and MsrA inh confirm inactive.
`CCC[C@H]1[C@@H](NC(=O)c2ccc(Cl)cc2)CC[C@@]23CCCN2C(=O)CCC[C@@H]13` gave HGIII-sPLA2 inh inactive and NR1D1 modulator inactive.
`O=S1(=O)c2ccc(N3CCSCC3)cc2Oc2ccccc2CN1Cc1cn(Cc2ccc(C(F)(F)F)cc2)nn1` gave HGIII-sPLA2 inh inactive and NR1D1 modulator inactive.
Screening CCOc1cc2c(cc1C=O)OC(C)C2 (centres undefined) returned ARFGAP1 inh inactive, HGIII-sPLA2 inh inactive, MsrA inh 4.8, NR1D1 modulator inactive, MsrA act inactive, ASAP1 inh inactive and MsrA inh confirm inactive.
